# Screening results from PubChem BioAssay.
# The list is not random: actives were taken first. Their share in the collection is about 4.2%.
# OX1R antag-1: antagonists of human orexin 1 receptor (OX1R); O43613; OX1R-expressing cells, FRET antagonist read-out; inhibition, % at 6.6 µM; 330,000 compounds, 1.8% hits; in the data active = inhibition mostly above about 38%, no sharp cut-off; inactive = mostly below about 40%
# Target sequence (O43613 whole entry, looked up): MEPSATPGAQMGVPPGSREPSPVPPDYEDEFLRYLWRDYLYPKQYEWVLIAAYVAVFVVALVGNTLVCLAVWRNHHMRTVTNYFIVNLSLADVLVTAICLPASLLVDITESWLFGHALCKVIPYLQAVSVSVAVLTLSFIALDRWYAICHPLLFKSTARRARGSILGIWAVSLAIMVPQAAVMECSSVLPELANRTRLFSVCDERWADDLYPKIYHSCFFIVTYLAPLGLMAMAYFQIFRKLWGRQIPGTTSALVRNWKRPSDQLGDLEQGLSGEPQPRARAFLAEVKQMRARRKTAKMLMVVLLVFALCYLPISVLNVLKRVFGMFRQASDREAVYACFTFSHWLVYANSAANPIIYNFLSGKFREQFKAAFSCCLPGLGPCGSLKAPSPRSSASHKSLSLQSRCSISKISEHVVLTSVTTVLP
# CHO parental Ca: counter-screen: ATP calcium response change in parental CHO cells. parental CHO-K1, ATP-induced calcium, Fluo-8 fluorescence. inhibition, % at 5.6 µM. 330,000 compounds, 0.63% hits;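 active = inhibition above that plate's mean sample inhibition plus 3 SD, cut at about 26% in these data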
#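 Test system: untransfected parental CHO cell line; also added: ATP stimulus; dosing: 5.6 µM, single dose; signal: calcium-sensitive Fluo-8 fluorescence; measure: percent inhibition of ATP-evoked calcium rise, normalized to controls; benchmarks: low control ATP plus DMSO, high control DMSO only; replication: one well per compound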
# OX1R antag-2: human HCRTR1 antagonism. O43613. CHO/OX1R cells, Fluo-8 calcium fluorescence, orexin A. inhibition, % at 5 µM. 330,000 compounds, 0.43% hits;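 active = inhibition above its plate's threshold, mean inhibition of all tested compounds on the plate plus 3 SD, cut at about 37% in these data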
# TAAR1 antagonist: antagonists of human TAAR1 | Q96RJ0 | CHO RD-HGA16 TAAR1, Fluo-8 calcium fluorescence, antagonist | inhibition, % at 3 µM | 360,000 compounds, 1.5% hits;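 active = inhibition above a per-plate cutoff, the mean inhibition of test compounds on that plate plus 3 SD, cut at about 49% in these data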
#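 System: CHO RD-HGA16 cells bearing hTAAR1. Reagent: EC80 β-phenethylamine stimulus. Schedule: seeding 17-24 h prior, 75-min 37 °C, 30-min RT dye loading. Signal: Fluo-8 intracellular calcium dye fluorescence, real-time kinetic reads. Read-out: % inhibition from peak post-agonist over basal fluorescence ratio. Benchmarks: vehicle wells and EC80 agonist wells. Replicates: n of 1.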
# TAAR1 agonist: human TAAR1 agonism | Q96RJ0 | CHO RD-HGA16 TAAR1, Fluo-8 calcium fluorescence; vehicle wells 0%, saturating PEA agonist 100% | activation, % at 3 µM | 360,000 compounds, 0.99% hits | AID 624467;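 active = activation above the mean activation of all test compounds in the run plus 3 SD, cut at about 38% in these data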
#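 System: CHO-derived RD-HGA16 cells with stable Gα16 and human TAAR1. Times: 17-24 h plating, Fluo-8 75 min 37 °C, 30 min RT. Measured by: calcium-sensitive Fluo-8 signal, excitation 470-495, emission 515-575 nm. Read-out basis: % activation relative to PEA EC100 response. Control set: DMSO and PEA EC100. Repeats: no replicates (n 1).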
# GalR3 antag: antagonists of human GalR3; 360,000 compounds, 0.44% hits; AID 651719; HEK293 GalR3-CNG cAMP membrane potential fluorescence; galR3 body fused to GalR1 C-terminus; inhibition, % at 3 µM; O60755;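 active = inhibition above the screen-wide average plus 3 SD, cut at about 13% in these data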;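 note: forskolin and galanin both at EC90 stimulate the cells; cAMP rise reported by CNG channel membrane potential dye signal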
# Target sequence (O60755 1-299 limits assumed): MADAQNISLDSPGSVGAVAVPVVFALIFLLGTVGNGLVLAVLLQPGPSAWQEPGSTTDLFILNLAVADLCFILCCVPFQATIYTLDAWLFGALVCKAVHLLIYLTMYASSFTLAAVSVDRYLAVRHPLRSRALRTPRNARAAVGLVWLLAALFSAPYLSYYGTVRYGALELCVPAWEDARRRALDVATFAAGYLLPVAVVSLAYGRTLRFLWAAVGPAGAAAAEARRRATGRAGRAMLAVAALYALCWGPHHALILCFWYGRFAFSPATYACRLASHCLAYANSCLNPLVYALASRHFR
# OX1R Ca confirm: OX1R (human) antagonism, confirmed | shares compounds with OX1R antag-2 | CHO/OX1R cells, orexin A calcium Fluo-8 fluorescence | inhibition, % at 5 µM | 1,100 compounds, 38% hits; in the data active = inhibition above about 29%
# CHO Ca triplic: counter-screen for OX1R antagonists: effect in parental CHO cells. shares compounds with OX1R antag-2. parental CHO-K1, ATP-induced calcium, Fluo-8 fluorescence. inhibition, % at 5.6 µM. 1,100 compounds, 9.3% hits. AID 492965;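 active = inhibition above a per-plate limit, the mean inhibition of that plate's test compounds plus 3 SD, cut at about 25% in these data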
# Numbers stand for hits; - = inactive; . = no result shown.
SMILES,OX1R antag-1,CHO parental Ca,OX1R antag-2,TAAR1 antagonist,TAAR1 agonist,GalR3 antag,OX1R Ca confirm,CHO Ca triplic
CCc1ccc(C(=O)NC(CCSC)C(=O)O)cc1 (configuration not stated),-,-,-,-,-,-,.,.
O=C1CC(NCc2ccccc2F)C(=O)N1c1ccccc1 (configuration not stated),-,-,43,-,-,-,-,-
COc1ccc(C(=O)/C=C/Nc2ccc(NC(C)=O)cc2)cc1OC,-,-,-,-,-,-,.,.
CCOC(=O)c1c(-c2ccc(-c3ccccc3)cc2)csc1NC(=O)CNCCN(C)C,-,-,-,-,-,-,36,-
CCOC(=O)c1oc2ccc(S(=O)(=O)Nc3ccc4c(c3)n(C)c(=O)n4C)cc2c1C,-,-,46.8,-,-,-,-,-
CN(Cc1ccccc1)C(=O)COC(=O)c1cc(NS(=O)(=O)c2cccs2)ccc1O,-,-,44,-,-,-,31,26
CC(=O)c1c(C)[nH]c(C(=O)CSc2nc3ccccc3c(=O)n2CCCO)c1C,-,-,-,-,-,-,-,-
O=C(COC(=O)c1c2c(nc3ccccc13)CCN(Cc1ccccc1)C2)Nc1c(F)cccc1F,-,-,-,-,-,-,.,.
Cc1oc(-c2cccc3ccccc23)nc1CN1CCN(c2ncnc3ccccc23)CC1,-,-,-,57.5,-,-,-,-
COc1ccccc1C1=NC(c2ccc(C)cc2)N=C1C (configuration not stated),-,-,-,-,-,-,.,.
C=CCN(c1ccccc1)S(=O)(=O)c1cccc(C(=O)Nc2nc3ccccc3[nH]2)c1,-,-,-,-,-,-,.,.
O=S(=O)(NC1CCSc2ccccc21)c1ccc(Cl)nc1 (configuration not stated),-,-,52,-,-,-,-,-
Cc1ccc(N=Cc2sc(O)c3ccccc23)cc1,-,-,-,-,-,-,-,-
Cc1cc(NC(=O)COC(=O)c2oc3c(Cl)cccc3c2C)no1,-,-,-,-,-,-,.,.
CCOC(=O)c1cnc(SCC(=O)N2CCc3ccccc32)nc1N,-,-,-,-,-,-,.,.
COc1cc(/C=N/NC(=O)Nc2cccc3nsnc23)cc(OC)c1OC,.,.,.,-,-,-,.,.
Cc1ccc(SC(c2ccc(C)cc2)C(Cn2cncn2)C(=O)c2ccccc2)cc1 (configuration not stated),-,-,-,-,-,-,.,.
CCOC(=O)CSc1nnc(-c2ccc(NS(=O)(=O)c3ccc(C)cc3)cc2)o1,-,-,-,-,-,-,36,27
COc1ccc(S(=O)(=O)Nc2ccc3c(c2)OCCO3)cc1OC,-,-,-,-,-,-,.,.
CC(=O)N=c1cccc(NC(C)=O)n1O,-,-,86,-,-,-,-,-
COc1cc(/C=C(/C#N)c2nc3ccccc3[nH]2)ccc1OCC(=O)Nc1ccccc1C,-,-,-,-,-,-,.,.
CN(C)CCCN(C(=O)c1ccc(S(=O)(=O)N2CCc3ccccc3C2)cc1)c1nc2c(F)cccc2s1,-,-,-,-,-,-,.,.
Cc1cccc(-c2nn(-c3ccccc3)cc2C(=O)NCC(c2cccs2)N2CCOCC2)c1 (configuration not stated),-,-,-,-,-,-,.,.
COc1cc(Br)cc2cc(C(=O)NCC3CCCO3)c(=O)oc12 (configuration not stated),-,-,-,-,-,-,.,.
CCn1c(SCC(=O)N2CCCC2)nc2ccccc2c1=O,-,-,34,-,-,-,-,-
SMILES,OX1R antag-1,CHO parental Ca,OX1R antag-2,TAAR1 antagonist,TAAR1 agonist,GalR3 antag,OX1R Ca confirm,CHO Ca triplic
Cc1cc(=O)n2nc(N3CCC(C(=O)NCc4ccc(F)cc4)CC3)sc2n1,-,-,-,-,-,-,.,.
C=CCn1c(SCC(=O)Nc2sccc2C(N)=O)nc2sc(C)c(C)c2c1=O,-,-,-,-,-,-,-,-
COC(=O)C1=C(C)NC2=C(C(=O)CC(C)(C)C2)C1c1cn(Cc2ccc(Br)cc2)nc1-c1ccccc1 (configuration not stated),-,-,-,.,.,.,.,.
Cc1ccc(C(=O)OCn2ncc(Cl)c(Cl)c2=O)cc1,-,-,-,-,-,-,73.0,-
Cc1ccc(C)c(NS(=O)(=O)c2cc(C(=O)Nc3cccc(N(C)S(C)(=O)=O)c3)ccc2C)c1,-,-,65,-,-,-,36,-
CCOc1ccccc1NC(=O)CN(c1nccs1)S(=O)(=O)c1ccc(N)cc1,-,-,-,-,-,-,30,-
COC(=O)C1=CN(CC2CCCO2)C=C(C(=O)OC)C1c1ccccc1C(F)(F)F (configuration not stated),-,-,-,-,-,-,.,.
O=C(OCCN1C(=O)c2cccc3c(N4CCOCC4)ccc(c23)C1=O)c1ccc(Cl)cc1Cl,-,-,-,-,-,-,.,.
N#Cc1nc(-c2ccco2)oc1N1CCCC1,-,-,-,-,-,-,.,.
Cc1cc(OCc2cc(C(=O)N3CCN(C)C(=O)[C@@H]3C)no2)cc(C)c1Cl,-,-,43,-,-,-,-,28
Cc1ccc(Nc2nc3ccccc3nc2Nc2c(C)n(C)n(-c3ccccc3)c2=O)cc1,-,-,57,-,-,-,-,-
COc1ccc(C(=O)Nc2cccc3ccccc23)cc1,-,-,-,-,-,-,.,.
Cc1ccc(C)c(NS(=O)(=O)c2cc(C(=O)NCCSC3CCCCC3)ccc2C)c1,-,-,51,-,-,-,-,-
O=C(CN1CCOCC1)NNc1c2ccccc2nc2ccccc12,-,-,-,-,-,-,.,.
Oc1ccccc1C=NCCN=Cc1ccccc1O,-,-,-,-,-,-,.,.
O=c1[nH]cnc2scc(-c3cccs3)c12,-,-,-,-,-,-,.,.
CS(=O)(=O)c1cccc(NC(=O)C2CC2)c1,-,-,-,-,-,-,.,.
O=C1C2C3C=CC(C4CC34)C2C(=O)N1/N=C/c1ccc(-c2ccc([N+](=O)[O-])cc2)o1 (configuration not stated),-,-,-,-,-,-,.,.
COc1cc2oc3cc(C)oc(=O)c3c2cc1OC,-,-,-,-,-,-,.,.
O=C(O)CCSCC(=O)Nc1c(C(=O)C2CC2)oc2ccccc12,-,-,-,-,-,-,.,.
CS(=O)(=O)Nc1ccccc1C(=O)N1CCN(c2ccccc2)CC1,-,-,-,-,-,-,.,.
CC(=O)N=C1SC2CS(=O)(=O)CC2N1c1cccc(Cl)c1Cl (configuration not stated),-,-,-,-,-,-,.,.
Cn1c(CSc2ncccn2)nnc1SCC(=O)N1CCCc2ccccc21,-,-,-,-,-,-,-,-
CCc1noc(C)c1C(=O)Oc1ccc(N(C)S(=O)(=O)c2ccc(C)cc2)cc1,-,-,55,.,.,.,-,-
